A selection: hits, their analogues and other compounds. The true share with any hit is near 2.2%.
MEX-5 binding: MEX-5 zinc finger RNA-binding disruptors – biochemical, C. elegans, fluorescence polarization, MLPCN library, primary screen; AID 1832, 2009; activity score (negative = inhibition of binding), % at 10 µM; MEX-5/FITC-TCR2 RNA binding; hits give low values; 0.38% of 300,000 active; Zinc finger protein mex-5 (Caenorhabditis elegans), Q9XUB2;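 active = inhibition past about -25% in most replicates, and total fluorescence under double the plate's negative control median, limit read from the data; inconclusive = replicates evenly split on the limit, or fluorescence at least double controls; inactive = too little inhibition in most replicates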
VIM-2 inhibitor: VIM-2 metallo-beta-lactamase inhibitors, primary screen, biochemical, epi-absorbance readout, Pseudomonas aeruginosa enzyme | purified VIM-2, nitrocefin hydrolysis, epi-absorbance fluorescence | inhibition, % at 5.6 µM | 0.89% of 290,000 active | AID 1527, 2009;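 active = inhibition above the mean of all tested compounds plus 3 SD, cutoff set per screening run, cut at about 7.5% in these data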;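 note: red hydrolysis product quenches plate fluorescence so inhibitors raise well fluorescence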
GLD-1 TGE inh: GLD-1/TGE RNA complex disruptors, primary screen, biochemical, fluorescence polarization | 0.44% of 320,000 active | Female germline-specific tumor suppressor gld-1 (Caenorhabditis elegans), Q17339 | inhibition, % at 5.96 µM | purified GLD-1 + fluorescein TGE RNA;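 active = percent inhibition above a per-plate cutoff, the plate mean of test compounds plus 3 SD, cut at about 30% in these data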
IMP-1 inhibitor: IMP-1 metallo-beta-lactamase inhibitors, primary screen, biochemical, epi-absorbance readout, Pseudomonas aeruginosa enzyme. metallo-beta-lactamase IMP-1 (Pseudomonas aeruginosa). purified IMP-1, nitrocefin hydrolysis, epi-absorbance fluorescence. inhibition, % at 5.6 µM. 0.45% of 290,000 active. AID 1556, 2009;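 active = inhibition above the mean plus 3 SD of all compounds in the same screening run, cut at about 4.5% in these data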
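System: Purified IMP-1 | Read-out basis: Percent enzyme inhibition | Controls: IMP-1 with DMSO as 0%, enzyme-free DMSO as 100% | Replicates: One well per compound | Doses: 5.6 µM nominal single concentration | Detection: Epi-absorbance fluorescence, 480 nm excitation, 530 nm emission | Incubation: 25 °C, 15 min preincubation, 25 min reaction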
BCLXL inh: inhibitors of human Bcl-xL, primary screen, biochemical, fluorescence polarization, HTS; AID 2129, 2009; 0.7% of 320,000 active; GST-Bcl-xL / FITC-Bim BH3 peptide fluorescence polarization; Bcl-2-like protein 1 (Homo sapiens), Q07817; inhibition, % at 10.9 µM;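 active = inhibition above the mean of all tested compounds plus 3 SD, cutoff set per campaign, cut at about 30% in these data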;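 note: inhibitors lower millipolarization by displacing the labeled peptide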
Target sequence (Q07817 whole entry, looked up): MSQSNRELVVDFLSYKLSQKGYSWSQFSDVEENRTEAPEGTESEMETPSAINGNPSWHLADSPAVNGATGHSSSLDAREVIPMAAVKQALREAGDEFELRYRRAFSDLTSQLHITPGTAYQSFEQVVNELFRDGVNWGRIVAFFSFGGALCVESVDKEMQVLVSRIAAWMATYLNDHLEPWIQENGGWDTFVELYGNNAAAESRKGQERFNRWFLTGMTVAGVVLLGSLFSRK
EBV gp42 inh: Epstein-Barr virus gp42 inhibitors, primary screen, biochemical, uHTS, fluorescence polarization; Glycoprotein 42 (Epstein-Barr virus (strain AG876)), Q1HVG2; Fluorescence polarization binding assay, mP read-out; inhibition, % (tested at 21.74 µM); 0.42% of 220,000 active; AID 1085, 2008; in the data active = inhibition above about 50%
Target sequence (Q1HVG2 whole entry, looked up): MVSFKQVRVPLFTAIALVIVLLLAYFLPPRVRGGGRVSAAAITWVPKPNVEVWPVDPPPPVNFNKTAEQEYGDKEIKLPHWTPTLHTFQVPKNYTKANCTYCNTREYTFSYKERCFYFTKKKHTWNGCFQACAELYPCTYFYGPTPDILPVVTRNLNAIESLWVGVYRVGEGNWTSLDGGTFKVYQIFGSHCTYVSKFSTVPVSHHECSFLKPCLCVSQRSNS
A number is an active result; n = inactive; u = inconclusive; x = not tested or not shown.

SMILES	MEX-5 binding	VIM-2 inhibitor	GLD-1 TGE inh	IMP-1 inhibitor	BCLXL inh	EBV gp42 inh
COc1cc(/C=N\NC(=O)c2ccc(C)nc2)ccc1OC(=O)c1ccc2c(c1)OCO2	n	n	n	n	n	n
COc1ccc(CN2C=C3C(=O)C(C)(OC(=O)C4CCCC4)C(=O)C=C3C=C2c2ccsc2)cc1 (stereo not drawn)	n	x	n	x	n	n
CC(C)OC(=O)c1c(NC(=O)C2CC=CCC2C(=O)O)sc2c1CCCCC2 (stereo not drawn)	n	n	n	n	n	x
COc1ccc2c(-c3ccccc3)cc(SCC(N)=O)nc2c1	-33	n	n	n	n	n
CC(=O)c1ccc(NC(=O)c2ccc(NC(=O)c3ccco3)cc2)cc1	n	n	n	18.8	n	x
CCOC(=O)CNS(=O)(=O)c1cc(-c2n[nH]c(=O)c3ccccc23)ccc1C	n	n	x	n	x	n
CN(C)CCCN1C(=O)c2cc3ccccc3cc2C1=O	n	n	n	n	n	x
CN(C)c1ccc(N2C(=NC(=O)CC3CCCCC3)SC3CS(=O)(=O)CC32)cc1 (stereo not drawn)	n	n	n	n	n	x
CCOC(=O)C(=Cc1ccc(-c2ccsc2C(=O)OC)o1)C(=O)OCC	n	n	n	n	n	n
CC(C)NC(=O)c1ccc(N(Cc2ccccc2)S(C)(=O)=O)cc1	n	n	x	n	x	x
CCOC(=O)c1ccccc1NC(=S)N1CCN(C(=O)c2ccco2)CC1	n	n	n	n	n	x
Cc1ccc(-n2c(SCC(=O)N3CCCCC3)nc(O)c(Cc3ccccc3)c2=O)cc1	n	n	n	9.3	n	x
CCCCn1c(N)c(N(CCOC)C(=O)c2cc3c(s2)CCC3)c(=O)[nH]c1=O	n	x	n	x	n	x
O=C(Cn1ncc2c([nH]c3ccccc32)c1=O)Nc1ccc(CN2CCCCC2)cc1	n	n	n	n	n	x
O=S(=O)(Nc1ccc(-c2ccc3nncn3n2)cc1)c1cccs1	n	x	n	x	n	x
CN1CC=C2C(C#N)=C(N)C(C#N)(C#N)C(c3cccc(Cl)c3Cl)C2C1 (stereo not drawn)	-29	n	68	n	83	86
CCC1=NN2C(=N)/C(=C\c3ccc(OCCOc4ccc(NC(C)=O)cc4)cc3)C(=O)N=C2S1	n	10.1	n	n	n	x
CCN1CC=C2C(C#N)=C(N)C(C#N)(C#N)C(CCc3ccccc3)C2C1 (stereo not drawn)	x	n	110	n	155	81
CCOc1cc(CNc2ncc(-c3ccc(OC)cc3)n2C)ccc1O	n	n	n	4.8	n	n
O=C(O)CCCNc1cc(N2CCN(C(=O)c3ccco3)CC2)c2noc3c2c1C(=O)c1ccccc1-3	u	n	99	8.2	135	x
CC(=O)Nc1nonc1NC(=O)CSc1ccccn1	n	n	83	n	n	n
O=c1c(N2CCOCC2)nsn1Cc1ccccc1	n	n	n	6.0	n	n
COC(=O)C(Cc1ccc(O)cc1)NC(=O)NC12CC3CC(CC(C3)C1)C2 (stereo not drawn)	n	n	n	n	n	x
CCc1ccccc1NC(=O)CCS(=O)(=O)c1ccc(Br)cc1	n	n	n	34.2	n	x
COc1ccc(S(=O)(=O)NCC2CCCN(CC(C)(C)C)C2)cc1 (stereo not drawn)	n	n	n	n	n	n
SMILES	MEX-5 binding	VIM-2 inhibitor	GLD-1 TGE inh	IMP-1 inhibitor	BCLXL inh	EBV gp42 inh
O=C(NC1CCCN(Cc2ccc(Cl)cc2)C1)c1c(F)ccc(F)c1F (stereo not drawn)	n	n	n	n	n	x
Nc1nc2nonc2nc1N1CCCCC1	n	n	n	n	34.2	n
Cc1sc2ncnc(NCC(O)c3ccccc3)c2c1C (stereo not drawn)	n	n	n	n	n	x
Cc1ccc(N2C(=O)[C@@H]3[C@H](C2=O)[C@H]2C=C(C(=O)c4ccccc4)C=CN2[C@@H]3C(=O)c2ccc(Cl)cc2)cc1	n	n	n	n	n	n
CN1CCc2c(sc(NC(=O)c3ccc4ccccc4c3)c2C(N)=O)C1	-92	n	n	n	n	x
CN(C)c1ccc(N=Cc2nc(-c3ccccc3)oc2OC(=O)c2cccc(Br)c2)cc1	-43	n	n	n	n	n
O=C(O)c1cc(NC(=O)c2cccc(N3C(=O)c4ccccc4C3=O)c2)cc(C(=O)O)c1	n	n	n	n	n	x
CCOC(=O)c1c(NC(=O)CSc2ncn[nH]2)sc(C(=O)NC)c1C	n	10.0	n	n	n	x
CCCc1cc(NCC2CCCO2)n2c(nc3ccccc32)c1C#N (stereo not drawn)	n	8.7	n	n	n	n
COc1cccc(NC(=O)CNC(=O)N2CC(=O)Nc3ccccc32)c1	n	n	n	n	44	x
Cc1ccc(Cl)c2c(N=Nc3ccccc3)c(O)[nH]c12	-43	n	x	4.6	x	x
CCCc1cc(NCc2ccccn2)n2c(nc3ccccc32)c1C#N	n	n	n	n	n	n
S=C(Nc1cccnc1)Nc1cccc2cnccc12	n	n	n	n	n	n
O=C(CN1C(=O)C(c2ccccc2)Oc2cccnc21)NCc1ccccc1F (stereo not drawn)	n	n	n	54	n	x
CCCCCCc1cc2cc(C(N)=O)c(=N)oc2cc1O	n	n	n	n	n	103
COc1ccc2nc(SCC(N)=O)cc(C)c2c1	n	n	n	n	n	n
CCn1c(CSc2nnc(-c3ccncc3)n2CCOC)nc2cc(C(=O)O)ccc21	n	n	n	n	n	n
Cc1nc(S/C(=C/c2ccc(-c3ccc(C(=O)O)cc3)o2)C(=O)O)n[nH]1	-80	n	n	n	n	n
CCC1CCCCN1CC(O)Cn1c2ccccc2n2c(=O)cc(C)c(C#N)c12 (stereo not drawn)	n	n	n	n	n	n
COc1cc(OC)c2c(C)cc(=O)oc2c1	n	n	n	4.9	n	n
Cc1ccc(Cl)c2c1=NC(=O)C=2c1[nH]c(=S)[nH]c1O	-45	n	n	6.4	n	n
COc1ccc(N2CCN(C(=O)CN3C(=O)NC4(CCCCCC4)C3=O)CC2)cc1	x	x	n	x	n	x
COc1ccc(C2=NN(C(=O)CSc3nccn3C)C(c3ccco3)C2)cc1 (stereo not drawn)	x	x	n	x	x	x
COc1ccc2ccc3c(c2c1)N=CC1(O3)N(C)c2ccccc2C1(C)C (stereo not drawn)	n	n	n	n	36	n
O=C(O)CN1CCCC1=Nc1ccccc1	n	n	n	4.8	n	n
COC(=O)C1=C(Nc2ccccc2NC(=O)c2ccccc2C(=O)O)CSC1	n	n	n	n	n	n
